ChEMBL document CHEMBL1136094, “Novel, potent and selective cyclin D1/CDK4 inhibitors: indolo[6,7-a]pyrrolo[3,4-c]carbazoles” (Bioorg Med Chem Lett, 2003)
In brackets after ≈: the same amount, converted by molar mass.

Tests used:
[1] = target: Serine/threonine-protein kinase Chk1 (Homo sapiens) (UniProt O14757); test: Inhibition of Serine/threonine-protein kinase Chk1 at 500 nM; set-up: scale not given: the % may be the effect or the level left
Summary of the method: (§1)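 Panel of 39 kinases, each tested at 100 and 500 nM inhibitor. […] Activity is expressed as % of control and is the mean of duplicate assays.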

[2] = target: Tyrosine-protein kinase Lck (Homo sapiens) (UniProt P06239); test: Inhibition of p56 Lck tyrosine kinase at 500 nM; set-up: scale not given: the % may be the effect or the level left; summary of the method: as §1
[3] = Percent control against SKG at compound concentration of 500 nM; summary of the method: as §1
[4] = target: Mitogen-activated protein kinase 12 (Homo sapiens) (UniProt P53778); test: Inhibition of Stress activated protein kinase 3 at 500 nM; set-up: scale not given: the % may be the effect or the level left; summary of the method: as §1
[5] = target: Tyrosine-protein kinase Lyn (Homo sapiens) (UniProt P07948); test: Inhibition of Protein tyrosine kinase Lyn at 500 nM; set-up: scale not given: the % may be the effect or the level left; summary of the method: as §1
[6] = target: Protein kinase C gamma type (Homo sapiens) (UniProt P05129); test: Inhibition of Protein kinase C gamma at 500 nM; set-up: scale not given: the % may be the effect or the level left; summary of the method: as §1
[7] = target: Mitogen-activated protein kinase 8 (Homo sapiens) (UniProt P45983); test: Inhibition of c-Jun N-terminal kinase 1-alpha 1 at 500 nM; set-up: scale not given: the % may be the effect or the level left; summary of the method: as §1
[8] = target: Tyrosine-protein kinase CSK (Homo sapiens) (UniProt P41240); test: Inhibition of Tyrosine-protein kinase CSK at 500 nM; set-up: scale not given: the % may be the effect or the level left; summary of the method: as §1
[9] = target: CDK3/cyclin E (Homo sapiens) (UniProt P24864+O96020+Q00526); test: Inhibition of Cyclin E-cyclin-dependent kinase 3 at 500 nM; format: protein-complex assay; set-up: scale not given: the % may be the effect or the level left
Summary of the method: (§2)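 Panel profiling of isolated kinases with inhibitor at 100 nM and 500 nM. […] Remaining kinase activity is expressed as % of control and is the mean of duplicate assays.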

[10] = target: Dual specificity mitogen-activated protein kinase kinase 7 (Homo sapiens) (UniProt O14733); test: Inhibition of MKK7-beta kinase at 500 nM; set-up: scale not given: the % may be the effect or the level left; summary of the method: as §2
[11] = target: Serine/threonine-protein kinase Chk1 (Homo sapiens) (UniProt O14757); test: Inhibition of Serine/threonine-protein kinase Chk1 at 100 nM; set-up: scale not given: the % may be the effect or the level left; summary of the method: as §1
[12] = Aqueous solubility (in situ) in D5W after 1 week was determined; format: physicochemical; details: D5W
[13] = target: Calcium/calmodulin-dependent protein kinase type IV (Homo sapiens) (UniProt Q16566); test: Inhibition of Calcium/calmodulin-dependent protein kinase type IV at 500 nM; set-up: scale not given: the % may be the effect or the level left; summary of the method: as §2
NCI-H460 = test: In vitro antiproliferative activity against human carcinoma cell line H460 (lung); format: functional, cell-based
[14] = target: MAP kinase-activated protein kinase 2 (Homo sapiens) (UniProt P49137); test: Inhibition of mitogen-activated protein kinase-activated protein kinase 2 at 100 nM; set-up: scale not given: the % may be the effect or the level left; summary of the method: as §1
[15] = target: Mitogen-activated protein kinase 10 (Homo sapiens) (UniProt P53779); test: Inhibition of c-Jun N-terminal kinase 3 at 100 nM; set-up: scale not given: the % may be the effect or the level left; summary of the method: as §1
[16] = target: Dual specificity mitogen-activated protein kinase kinase 4 (Homo sapiens) (UniProt P45985); test: Inhibition of mitogen-activated protein kinase kinase 4 at 100 nM; set-up: scale not given: the % may be the effect or the level left; summary of the method: as §1
[17] = target: Cyclin-dependent kinase 2/cyclin A (Homo sapiens) (UniProt P24941+P20248+P78396); test: Inhibition of Cyclin A-cyclin-dependent kinase 2 at 100 nM; format: protein-complex assay; set-up: scale not given: the % may be the effect or the level left; summary of the method: as §2
[18] = target: Mitogen-activated protein kinase 14 (Homo sapiens, UniProt Q16539); test: Inhibition of Mitogen-activated protein kinase p38 alpha
[19] = target: Tyrosine-protein kinase ZAP-70 (Homo sapiens) (UniProt P43403); test: Inhibition of Zeta-chain (TCR) associated protein kinase 70 kDa (ZAP70) at 500 nM; set-up: scale not given: the % may be the effect or the level left; summary of the method: as §1
[20] = target: Serine/threonine-protein kinase N2 (Homo sapiens) (UniProt Q16513); test: Inhibition of PRK2 at 500 nM; set-up: scale not given: the % may be the effect or the level left; summary of the method: as §2
HCT-116 = test: In vitro antiproliferative activity against human carcinoma cell line HCT116 (colon); format: functional, cell-based
[21] = target: Ribosomal protein S6 kinase alpha-5 (Homo sapiens) (UniProt O75582); test: Inhibition of MSK-1 kinase at 500 nM; set-up: scale not given: the % may be the effect or the level left; summary of the method: as §2
[22] = target: Serine/threonine-protein kinase Sgk1 (Homo sapiens) (UniProt O00141); test: Inhibition of Serum/glucocorticoid regulated kinase at 100 nM; set-up: scale not given: the % may be the effect or the level left; summary of the method: as §1
[23] = target: Ribosomal protein S6 kinase alpha-5 (Homo sapiens) (UniProt O75582); test: Inhibition of MSK-1 kinase at 100 nM; set-up: scale not given: the % may be the effect or the level left; summary of the method: as §2
[24] = target: Dual specificity mitogen-activated protein kinase kinase 1 (Homo sapiens) (UniProt Q02750); test: Inhibition of Mitogen activated protein kinase kinase kinase 1 at 500 nM; set-up: scale not given: the % may be the effect or the level left
[25] = target: Protein kinase C alpha type (Homo sapiens) (UniProt P17252); test: Inhibition of Protein kinase C alpha at 100 nM; set-up: scale not given: the % may be the effect or the level left; summary of the method: as §2
[26] = target: Cyclin-dependent kinase 5/CDK5 activator 1 (Homo sapiens) (UniProt Q00535+Q15078); test: Inhibition of Cyclin-dependent kinase 5-p35nck5a at 100 nM; format: protein-complex assay; set-up: scale not given: the % may be the effect or the level left; summary of the method: as §2
[27] = target: Protein kinase C beta type (Homo sapiens) (UniProt P05771); test: Inhibition of Protein kinase C beta 2 at 100 nM; set-up: scale not given: the % may be the effect or the level left; summary of the method: as §2
[28] = target: T1, Ribosomal protein S6 kinase (P70S6K) (Homo sapiens) (UniProt Q9UBS0+P23443); test: Inhibition of Ribosomal protein S6 kinase (p70S6K) at 100 nM; format: protein-complex assay; set-up: scale not given: the % may be the effect or the level left; summary of the method: as §1
[29] = target: 3-phosphoinositide-dependent protein kinase 1 (Homo sapiens) (UniProt O15530); test: Inhibition of PDK1 kinase at 100 nM; set-up: scale not given: the % may be the effect or the level left; summary of the method: as §2
[30] = target: Mitogen-activated protein kinase 1 (Homo sapiens) (UniProt P28482); test: Inhibition of Mitogen-activated protein kinase 2 at 100 nM; set-up: scale not given: the % may be the effect or the level left; summary of the method: as §2
[31] = target: Tyrosine-protein kinase Fyn (Homo sapiens) (UniProt P06241); test: Inhibition of Fyn protein kinase at 500 nM; set-up: scale not given: the % may be the effect or the level left; summary of the method: as §2
[32] = target: Casein kinase II (Homo sapiens) (UniProt P67870+P68400+P19784); test: Inhibition of CK2 kinase at 100 nM; format: protein-complex assay; set-up: scale not given: the % may be the effect or the level left; summary of the method: as §2
[33] = target: Tyrosine-protein kinase Fyn (Homo sapiens) (UniProt P06241); test: Inhibition of Fyn protein kinase at 100 nM; set-up: scale not given: the % may be the effect or the level left; summary of the method: as §2
[34] = target: Protein kinase C theta type (Homo sapiens) (UniProt Q04759); test: Inhibition of Protein kinase C theta at 100 nM; set-up: scale not given: the % may be the effect or the level left; summary of the method: as §1
[35] = target: Serine/threonine-protein kinase Sgk1 (Homo sapiens) (UniProt O00141); test: Inhibition of Serum/glucocorticoid regulated kinase at 500 nM; set-up: scale not given: the % may be the effect or the level left; summary of the method: as §1
[36] = target: Dual specificity mitogen-activated protein kinase kinase 1 (Homo sapiens) (UniProt Q02750); test: Inhibition of Mitogen activated protein kinase kinase kinase 1 at 100 nM; set-up: scale not given: the % may be the effect or the level left
[37] = target: Rho-associated protein kinase 2 (Homo sapiens) (UniProt O75116); test: Inhibition of Protein kinase ROCK2 at 500 nM; set-up: scale not given: the % may be the effect or the level left; summary of the method: as §1
[38] = target: Tyrosine-protein kinase Blk (Homo sapiens) (UniProt P51451); test: Inhibition of B lymphoid tyrosine kinase at 500 nM; set-up: scale not given: the % may be the effect or the level left; summary of the method: as §2
[39] = target: Tyrosine-protein kinase Lck (Homo sapiens) (UniProt P06239); test: Inhibition of p56 Lck tyrosine kinase at 100 nM; set-up: scale not given: the % may be the effect or the level left; summary of the method: as §1
[40] = target: T1, Ribosomal protein S6 kinase (P70S6K) (Homo sapiens); test: Inhibition of Ribosomal protein S6 kinase (p70S6K) at 500 nM; format: protein-complex assay; set-up: scale not given: the % may be the effect or the level left; summary of the method: as §1
[41] = target: Serine/threonine-protein kinase N2 (Homo sapiens) (UniProt Q16513); test: Inhibition of PRK2 at 100 nM; set-up: scale not given: the % may be the effect or the level left; summary of the method: as §2
[42] = target: MAP kinase-activated protein kinase 5 (Homo sapiens) (UniProt Q8IW41); test: Inhibition of Protein kinase PRAK at 500 nM; set-up: scale not given: the % may be the effect or the level left; summary of the method: as §1
[43] = target: Mitogen-activated protein kinase kinase kinase 20 (Homo sapiens, UniProt Q9NYL2); test: Inhibition of MLK-7 kinase
[44] = Inhibition of AMP-activated Protein Kinase at 100 nM; set-up: scale not given: the % may be the effect or the level left; summary of the method: as §2

Chain of Serine/threonine-protein kinase N2 (Homo sapiens) (Q16513 whole entry, looked up): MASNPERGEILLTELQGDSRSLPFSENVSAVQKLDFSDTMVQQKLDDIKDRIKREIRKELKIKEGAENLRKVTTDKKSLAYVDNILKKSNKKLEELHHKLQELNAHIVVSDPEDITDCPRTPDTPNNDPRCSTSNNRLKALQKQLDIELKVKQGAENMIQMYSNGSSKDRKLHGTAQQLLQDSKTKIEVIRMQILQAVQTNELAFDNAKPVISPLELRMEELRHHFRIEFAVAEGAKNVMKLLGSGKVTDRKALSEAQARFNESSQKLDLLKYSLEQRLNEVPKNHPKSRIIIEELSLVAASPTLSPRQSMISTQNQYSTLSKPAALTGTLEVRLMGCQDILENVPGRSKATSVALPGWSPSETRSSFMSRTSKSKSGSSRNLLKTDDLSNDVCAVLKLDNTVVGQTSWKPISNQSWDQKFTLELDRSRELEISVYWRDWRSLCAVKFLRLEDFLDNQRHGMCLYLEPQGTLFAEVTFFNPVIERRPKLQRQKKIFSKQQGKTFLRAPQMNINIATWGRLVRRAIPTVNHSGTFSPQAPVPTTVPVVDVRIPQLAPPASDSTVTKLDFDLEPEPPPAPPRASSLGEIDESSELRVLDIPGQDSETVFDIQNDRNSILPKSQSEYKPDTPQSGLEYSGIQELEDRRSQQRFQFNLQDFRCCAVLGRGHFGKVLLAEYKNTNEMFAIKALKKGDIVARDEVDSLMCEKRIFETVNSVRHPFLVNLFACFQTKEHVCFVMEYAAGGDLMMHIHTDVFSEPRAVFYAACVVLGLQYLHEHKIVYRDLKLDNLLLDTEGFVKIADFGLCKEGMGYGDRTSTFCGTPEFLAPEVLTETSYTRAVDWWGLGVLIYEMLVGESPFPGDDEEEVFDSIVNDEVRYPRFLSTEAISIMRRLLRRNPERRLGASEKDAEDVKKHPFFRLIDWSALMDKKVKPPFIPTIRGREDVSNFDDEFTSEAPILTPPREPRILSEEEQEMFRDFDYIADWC
Chain of Ribosomal protein S6 kinase alpha-5 (Homo sapiens) (O75582 whole entry, looked up): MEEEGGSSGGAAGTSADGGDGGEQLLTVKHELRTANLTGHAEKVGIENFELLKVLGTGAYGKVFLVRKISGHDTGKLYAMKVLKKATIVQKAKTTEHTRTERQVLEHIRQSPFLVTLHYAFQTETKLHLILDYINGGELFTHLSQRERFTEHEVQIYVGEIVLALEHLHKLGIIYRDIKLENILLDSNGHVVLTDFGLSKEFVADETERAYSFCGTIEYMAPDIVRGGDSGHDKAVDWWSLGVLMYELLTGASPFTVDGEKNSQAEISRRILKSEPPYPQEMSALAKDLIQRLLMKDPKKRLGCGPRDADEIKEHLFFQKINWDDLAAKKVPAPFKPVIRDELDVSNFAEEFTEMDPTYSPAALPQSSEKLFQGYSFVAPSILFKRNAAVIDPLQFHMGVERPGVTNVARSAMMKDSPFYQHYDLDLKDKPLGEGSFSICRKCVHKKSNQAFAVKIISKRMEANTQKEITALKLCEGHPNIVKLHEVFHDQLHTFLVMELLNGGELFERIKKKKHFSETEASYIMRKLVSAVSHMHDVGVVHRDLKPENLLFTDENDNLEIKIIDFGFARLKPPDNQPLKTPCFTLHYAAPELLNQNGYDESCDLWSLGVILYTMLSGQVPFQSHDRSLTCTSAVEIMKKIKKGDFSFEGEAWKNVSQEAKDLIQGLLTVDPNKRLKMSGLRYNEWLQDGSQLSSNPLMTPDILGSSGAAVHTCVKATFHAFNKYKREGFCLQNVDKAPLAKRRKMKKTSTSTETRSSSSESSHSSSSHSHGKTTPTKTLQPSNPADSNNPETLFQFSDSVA
Chain of Serine/threonine-protein kinase Sgk1 (Homo sapiens) (O00141 whole entry): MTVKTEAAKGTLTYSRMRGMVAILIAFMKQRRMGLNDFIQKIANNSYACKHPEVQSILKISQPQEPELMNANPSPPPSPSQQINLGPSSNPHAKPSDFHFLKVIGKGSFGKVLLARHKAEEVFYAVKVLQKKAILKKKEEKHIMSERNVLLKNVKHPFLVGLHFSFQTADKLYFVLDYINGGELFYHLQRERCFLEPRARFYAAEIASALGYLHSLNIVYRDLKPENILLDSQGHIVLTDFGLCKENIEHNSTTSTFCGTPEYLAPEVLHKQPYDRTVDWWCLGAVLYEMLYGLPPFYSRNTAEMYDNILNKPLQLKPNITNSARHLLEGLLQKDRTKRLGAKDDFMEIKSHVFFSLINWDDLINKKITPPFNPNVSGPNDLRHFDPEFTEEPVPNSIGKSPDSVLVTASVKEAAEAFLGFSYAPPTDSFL
Chain of Tyrosine-protein kinase Lck (Homo sapiens) (P06239 2-509 limits assumed): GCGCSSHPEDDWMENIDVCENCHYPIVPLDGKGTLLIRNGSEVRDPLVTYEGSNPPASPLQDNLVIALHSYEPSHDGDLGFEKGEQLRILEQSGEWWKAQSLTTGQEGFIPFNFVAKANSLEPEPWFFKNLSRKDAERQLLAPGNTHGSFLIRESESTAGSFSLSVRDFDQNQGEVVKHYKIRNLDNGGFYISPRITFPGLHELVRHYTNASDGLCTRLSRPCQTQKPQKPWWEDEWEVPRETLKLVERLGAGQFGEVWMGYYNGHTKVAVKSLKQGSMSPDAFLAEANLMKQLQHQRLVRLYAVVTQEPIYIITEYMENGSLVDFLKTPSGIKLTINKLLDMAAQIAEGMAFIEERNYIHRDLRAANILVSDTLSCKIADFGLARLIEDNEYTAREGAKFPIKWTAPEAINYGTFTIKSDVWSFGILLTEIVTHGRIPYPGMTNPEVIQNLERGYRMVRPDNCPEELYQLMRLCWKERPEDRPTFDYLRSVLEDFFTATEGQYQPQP
Chain of Dual specificity mitogen-activated protein kinase kinase 1 (Homo sapiens) (Q02750 whole entry): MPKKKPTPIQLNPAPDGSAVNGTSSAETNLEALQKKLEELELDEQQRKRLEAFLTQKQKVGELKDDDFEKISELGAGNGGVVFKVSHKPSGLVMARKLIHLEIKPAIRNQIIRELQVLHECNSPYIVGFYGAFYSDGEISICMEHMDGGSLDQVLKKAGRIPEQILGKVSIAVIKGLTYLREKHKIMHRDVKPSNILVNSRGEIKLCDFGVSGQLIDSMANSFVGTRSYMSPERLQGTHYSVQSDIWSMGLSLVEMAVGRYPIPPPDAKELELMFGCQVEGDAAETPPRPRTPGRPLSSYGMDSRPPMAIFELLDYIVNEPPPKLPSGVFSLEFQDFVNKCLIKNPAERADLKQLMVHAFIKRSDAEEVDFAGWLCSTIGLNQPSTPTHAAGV
Chain of Tyrosine-protein kinase Fyn (Homo sapiens) (P06241 2-537 limits assumed): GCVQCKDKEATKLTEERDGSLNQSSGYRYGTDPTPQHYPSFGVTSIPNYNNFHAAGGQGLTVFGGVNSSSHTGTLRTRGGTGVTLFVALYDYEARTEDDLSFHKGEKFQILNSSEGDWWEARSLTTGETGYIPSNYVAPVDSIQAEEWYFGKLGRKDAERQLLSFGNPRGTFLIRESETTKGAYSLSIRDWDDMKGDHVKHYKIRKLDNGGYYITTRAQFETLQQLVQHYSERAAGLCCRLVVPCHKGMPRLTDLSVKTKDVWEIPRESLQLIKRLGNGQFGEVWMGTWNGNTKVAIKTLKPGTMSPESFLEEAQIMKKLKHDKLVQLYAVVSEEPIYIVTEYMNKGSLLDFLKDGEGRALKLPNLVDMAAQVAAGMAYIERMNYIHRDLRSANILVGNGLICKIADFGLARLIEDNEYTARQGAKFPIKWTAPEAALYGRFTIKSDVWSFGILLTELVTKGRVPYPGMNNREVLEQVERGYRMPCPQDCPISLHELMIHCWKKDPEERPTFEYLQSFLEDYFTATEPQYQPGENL
Chain of Serine/threonine-protein kinase Chk1 (Homo sapiens) (O14757 whole entry): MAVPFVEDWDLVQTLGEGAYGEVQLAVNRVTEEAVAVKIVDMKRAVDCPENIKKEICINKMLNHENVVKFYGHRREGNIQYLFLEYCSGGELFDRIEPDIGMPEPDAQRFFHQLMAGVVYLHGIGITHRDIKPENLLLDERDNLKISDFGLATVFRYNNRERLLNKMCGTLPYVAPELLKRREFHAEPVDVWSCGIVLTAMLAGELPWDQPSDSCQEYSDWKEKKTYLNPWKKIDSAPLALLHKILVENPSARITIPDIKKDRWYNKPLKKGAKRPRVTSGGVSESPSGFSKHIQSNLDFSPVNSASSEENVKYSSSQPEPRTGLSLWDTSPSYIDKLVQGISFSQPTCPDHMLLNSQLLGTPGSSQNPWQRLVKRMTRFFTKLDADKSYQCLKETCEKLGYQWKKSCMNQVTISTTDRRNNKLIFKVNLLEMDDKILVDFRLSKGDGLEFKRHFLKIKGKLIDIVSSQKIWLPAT
Chain of Calcium/calmodulin-dependent protein kinase type IV (Homo sapiens) (Q16566 whole entry): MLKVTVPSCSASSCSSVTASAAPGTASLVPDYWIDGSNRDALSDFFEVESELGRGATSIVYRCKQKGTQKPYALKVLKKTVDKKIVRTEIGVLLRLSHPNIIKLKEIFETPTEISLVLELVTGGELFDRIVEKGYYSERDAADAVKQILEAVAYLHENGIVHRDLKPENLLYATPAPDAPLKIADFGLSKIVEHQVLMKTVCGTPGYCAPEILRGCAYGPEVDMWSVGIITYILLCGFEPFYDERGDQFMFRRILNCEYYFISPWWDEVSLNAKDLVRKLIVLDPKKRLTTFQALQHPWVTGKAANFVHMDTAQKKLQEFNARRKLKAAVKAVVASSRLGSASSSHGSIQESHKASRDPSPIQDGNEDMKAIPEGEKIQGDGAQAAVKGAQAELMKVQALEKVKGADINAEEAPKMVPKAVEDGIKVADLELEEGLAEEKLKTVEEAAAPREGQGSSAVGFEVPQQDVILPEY
Chain of Mitogen-activated protein kinase 12 (Homo sapiens) (P53778 whole entry): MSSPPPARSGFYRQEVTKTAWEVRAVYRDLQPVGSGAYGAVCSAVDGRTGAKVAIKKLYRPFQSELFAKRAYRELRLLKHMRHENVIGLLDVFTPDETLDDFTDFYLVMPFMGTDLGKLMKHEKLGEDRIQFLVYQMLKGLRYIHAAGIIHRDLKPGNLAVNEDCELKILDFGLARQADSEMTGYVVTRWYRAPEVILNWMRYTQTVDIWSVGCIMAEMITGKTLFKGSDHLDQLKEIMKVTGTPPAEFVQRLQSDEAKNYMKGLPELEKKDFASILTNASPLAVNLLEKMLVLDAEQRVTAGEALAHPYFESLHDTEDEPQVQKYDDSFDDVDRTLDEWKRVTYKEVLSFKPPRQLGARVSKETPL

Cn1ccc2ccc3c4[nH]c5c(CCCN[C@H]6CC[C@H](O)CC6)cccc5c4c4c(c3c21)C(=O)NC4=O
Control [1]: 70%
Control [2]: 60%
Control [3]: 84%
Control [4]: 109%
Control [5]: 18%
Control [6]: 84%
Control [7]: 88%
Control [8]: 116%
Control [9]: 63%
Control [10]: 70%
Control [11]: 86%
solubility at 168 h [12]: 8900 µg/mL (≈ 18 mM)
Control [13]: 102%
IC50 (NCI-H460): 1.67 µM
Control [14]: 94%
Control [15]: 105%
Control [16]: 91%
Control [17]: 83%
IC50 [18]: 20.2 µM
Control [19]: 107%
Control [20]: 88%
IC50 (HCT-116): 1.05 µM
Control [21]: 90%
Control [22]: 94%
Control [23]: 92%
Control [24]: 87%
Control [25]: 100%
Control [26]: 94%
Control [27]: 96%
Control [28]: 93%
Control [29]: 104%
Control [30]: 103%
Control [31]: 74%
Control [32]: 99%
Control [33]: 92%
Control [34]: 82%
Control [35]: 84%
Control [36]: 95%
Control [37]: 62%
Control [38]: 14%
Control [39]: 98%
Control [40]: 85%
Control [41]: 97%
Control [42]: 50%
IC50 [43]: 9.97 µM
Control [44]: 98%
